From ChEMBL document CHEMBL4359865, “Synthesis and evaluation of 2,5-furan, 2,5-thiophene and 3,4-thiophene-based derivatives as CXCR4 inhibitors” (Eur J Med Chem, 2019)

Experiments:
[1] = target: C-X-C chemokine receptor type 4 (Homo sapiens) (UniProt P61073); assay: Inhibition of biotinylated TN14003 binding to CXCR4 in human MDA-MB-231 cells preincubated for 10 mins followed by biotinylated-TN14003 addition measured after 30 mins by streptavidin-rhodamine staining based fluorescence microscopic analysis; format: cell-based
How it was run: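 MDA-MB-231 cells (CXCR4-overexpressing) exposed to compound at 1, 10, 100 and 1000 nM for 10 min at room temperature. Cells fixed in chilled 4% paraformaldehyde, rehydrated in PBS, then stained with 0.05 µg/mL biotinylated TN14003 for 30 min at room temperature, washed three times in PBS, and stained with streptavidin-rhodamine (1:150) for 30 min. Read by fluorescence microscopy. EC taken as the lowest concentration, by order of magnitude, giving a significant drop in fluorescence versus control.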

[2] = target: C-X-C chemokine receptor type 4 (Homo sapiens) (UniProt P61073); assay: Inhibition of CXCR4-mediated chemotaxis in human MDA-MB-231 cells assessed as reduction in CXCL12alpha-induced cell invasion at 100 nM incubated for 22 hrs by hematoxylin/eosin dye-based matrigel assay relative to control
How it was run: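 Run in a Matrigel invasion chamber. The bottom chamber held CXCL12 (200 ng/mL). MDA-MB-231 cells were treated with compound at 100 nM, placed in the top chamber, and incubated 22 h in a humidified incubator. Non-invading cells were swabbed off; cells in the bottom chamber were H&E-stained, fixed in methanol and counted. Results given as % inhibition of invasion versus negative control.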

Mus musculus = assay: Antiinflammatory activity in C57BL/6J mouse assessed as inhibition of carrageenan-induced paw edema at 10 mg/kg, ip daily dosed 30 mins after carrageenan challenge and measured after 74 hrs carrageenan challenge and 2 hrs post last dose by caliper method relative to control; format: functional
[3] = Toxicity in C57BL/6J mouse at 10 mg/kg, ip; format: organism-based; details: in vivo

Sequence of C-X-C chemokine receptor type 4 (Homo sapiens) (P61073 whole entry): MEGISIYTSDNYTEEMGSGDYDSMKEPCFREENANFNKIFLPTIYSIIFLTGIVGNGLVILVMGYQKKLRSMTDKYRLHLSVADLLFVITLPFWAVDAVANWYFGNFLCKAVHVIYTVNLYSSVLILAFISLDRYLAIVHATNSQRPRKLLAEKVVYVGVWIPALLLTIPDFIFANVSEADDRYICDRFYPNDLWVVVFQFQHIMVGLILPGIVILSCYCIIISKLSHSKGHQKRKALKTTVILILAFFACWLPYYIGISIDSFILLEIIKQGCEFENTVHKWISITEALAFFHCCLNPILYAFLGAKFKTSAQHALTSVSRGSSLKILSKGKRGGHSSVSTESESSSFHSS

Row | SMILES | EC [1] | inhibition [2] | inhibition in vivo at 10 mg/kg (Mus musculus) | Activity [3]
1 | c1ccc(NCc2ccc(CNc3ccccc3)o2)cc1 | > 1000 nM | – | – | –
2 | CCc1ccc(NCc2ccc(CNc3ccc(CC)cc3)o2)cc1 | > 1000 nM | – | – | –
3 | FC(F)(F)c1ccc(NCc2ccc(CNc3ccc(C(F)(F)F)cc3)s2)cc1 | > 1000 nM | – | – | –
4 | CN1CCN(Cc2ccc(CN3CCN(C)CC3)s2)CC1 | 100 nM | 86% | – | –
5 | FC(F)(F)c1ccccc1NCc1ccc(CNc2ccccc2C(F)(F)F)s1 | > 1000 nM | – | – | –
6 | c1ccc(NCc2ccc(CNc3ccccc3)s2)cc1 | 1 nM | 68% | 30% | Non-Toxic
7 | COc1ccc(NCc2ccc(CNc3ccc(OC)cc3)s2)cc1 | 10 nM | 84% | – | Non-Toxic
8 | COc1cccc(NCc2ccc(CNc3cccc(OC)c3)s2)c1 | 1000 nM | – | – | –
9 | CCc1ccccc1NCc1ccc(CNc2ccccc2CC)o1 | 1000 nM | – | – | –
10 | FC(F)(F)c1ccc(NCc2ccc(CNc3ccc(C(F)(F)F)cc3)o2)cc1 | > 1000 nM | – | – | –
11 | Clc1ccc(NCc2ccc(CNc3ccc(Cl)cc3)o2)cc1 | 10 nM | 48% | 17% | Non-Toxic
12 | FC(F)(F)c1cccc(NCc2ccc(CNc3cccc(C(F)(F)F)c3)s2)c1 | 100 nM | 77% | – | Non-Toxic
13 | c1cc(CN2CCSCC2)oc1CN1CCSCC1 | 10 nM | 79% | – | –
14 | CCc1ccc(NCc2ccc(CNc3ccc(CC)cc3)s2)cc1 | > 1000 nM | – | – | –
15 | Fc1ccccc1NCc1ccc(CNc2ccccc2F)o1 | 10 nM | 71% | – | Non-Toxic
16 | Fc1ccc(NCc2cscc2CNc2ccc(F)cc2)cc1 | > 1000 nM | – | – | –
17 | CCc1cccc(NCc2ccc(CNc3cccc(CC)c3)s2)c1 | > 1000 nM | – | – | –
18 | CCc1cccc(NCc2ccc(CNc3cccc(CC)c3)o2)c1 | > 1000 nM | – | – | –
19 | Clc1cccc(NCc2ccc(CNc3cccc(Cl)c3)o2)c1 | > 1000 nM | – | – | –

Row | SMILES | EC [1] | inhibition [2] | inhibition in vivo at 10 mg/kg (Mus musculus) | Activity [3]
20 | CCc1ccc(NCc2cscc2CNc2ccc(CC)cc2)cc1 | > 1000 nM | – | – | –
21 | c1cc(CN2CCOCC2)sc1CN1CCOCC1 | > 1000 nM | – | – | –
22 | Fc1cccc(NCc2ccc(CNc3cccc(F)c3)o2)c1 | > 1000 nM | – | – | –
23 | c1ccc(NCc2ccc(CNc3ccccn3)cc2)nc1 | – | – | 40% | Non-Toxic
24 | Clc1ccc(NCc2ccc(CNc3ccc(Cl)cc3)s2)cc1 | 1 nM | 22% | – | –
25 | Fc1ccc(NCc2ccc(CNc3ccc(F)cc3)s2)cc1 | > 1000 nM | – | – | –
26 | CN1CCN(Cc2ccc(CN3CCN(C)CC3)o2)CC1 | 10 nM | 82% | – | Non-Toxic
27 | Clc1ccccc1NCc1ccc(CNc2ccccc2Cl)o1 | > 1000 nM | – | – | –
28 | COc1ccc(NCc2ccc(CNc3ccc(OC)cc3)o2)cc1 | > 1000 nM | – | – | –
29 | Fc1ccccc1NCc1ccc(CNc2ccccc2F)s1 | 1000 nM | – | – | –
30 | Cc1cccc(NCc2cscc2CNc2cccc(C)c2)c1 | > 1000 nM | – | – | –
31 | c1cc(CN2CCOCC2)oc1CN1CCOCC1 | 1000 nM | – | – | –
32 | Cc1ccc(NCc2ccc(CNc3ccc(C)cc3)s2)cc1 | 100 nM | 49% | – | Non-Toxic
33 | CSc1ccc(NCc2ccc(CNc3ccc(SC)cc3)o2)cc1 | > 1000 nM | – | – | –
34 | Cc1cccc(NCc2ccc(CNc3cccc(C)c3)o2)c1 | > 1000 nM | – | – | –
35 | Cc1ccccc1NCc1ccc(CNc2ccccc2C)o1 | > 1000 nM | – | – | –
36 | Clc1cccc(NCc2ccc(CNc3cccc(Cl)c3)s2)c1 | 100 nM | 51% | – | Non-Toxic
37 | Cc1ccc(NCc2ccc(CNc3ccc(C)cc3)o2)cc1 | 100 nM | 75% | 15% | Non-Toxic
38 | COc1ccccc1NCc1ccc(CNc2ccccc2OC)o1 | 100 nM | 5% | – | –

Row | SMILES | EC [1] | inhibition [2] | inhibition in vivo at 10 mg/kg (Mus musculus) | Activity [3]
39 | Clc1ccc(NCc2cscc2CNc2ccc(Cl)cc2)cc1 | > 1000 nM | – | – | –
40 | Cc1ccccc1NCc1ccc(CNc2ccccc2C)s1 | 10 nM | 61% | – | Non-Toxic
41 | Clc1cccc(NCc2cscc2CNc2cccc(Cl)c2)c1 | > 1000 nM | – | – | –
42 | COc1cccc(NCc2ccc(CNc3cccc(OC)c3)o2)c1 | > 1000 nM | – | – | –
43 | FC(F)(F)c1ccc(NCc2cscc2CNc2ccc(C(F)(F)F)cc2)cc1 | > 1000 nM | – | – | –
44 | c1ccc(NCc2cscc2CNc2ccccc2)cc1 | 10 nM | 72% | – | Non-Toxic
45 | COc1ccccc1NCc1ccc(CNc2ccccc2OC)s1 | 10 nM | 52% | – | Non-Toxic
46 | CSc1ccc(NCc2ccc(CNc3ccc(SC)cc3)s2)cc1 | 100 nM | 88% | – | –
47 | CCc1ccccc1NCc1ccc(CNc2ccccc2CC)s1 | 1000 nM | – | – | –
48 | Fc1cccc(NCc2cscc2CNc2cccc(F)c2)c1 | > 1000 nM | – | – | –
49 | Cc1ccc(NCc2cscc2CNc2ccc(C)cc2)cc1 | > 1000 nM | – | – | –
50 | FC(F)(F)c1ccccc1NCc1ccc(CNc2ccccc2C(F)(F)F)o1 | 100 nM | 24% | – | –
51 | FC(F)(F)c1cccc(NCc2cscc2CNc2cccc(C(F)(F)F)c2)c1 | > 1000 nM | – | – | –
52 | Fc1ccc(NCc2ccc(CNc3ccc(F)cc3)o2)cc1 | 100 nM | 53% | 31% | Non-Toxic
53 | FC(F)(F)c1cccc(NCc2ccc(CNc3cccc(C(F)(F)F)c3)o2)c1 | > 1000 nM | – | – | –
54 | Cc1cccc(NCc2ccc(CNc3cccc(C)c3)s2)c1 | > 1000 nM | – | – | –
55 | Clc1ccccc1NCc1ccc(CNc2ccccc2Cl)s1 | 10 nM | 93% | > 5% | Non-Toxic
56 | Fc1cccc(NCc2ccc(CNc3cccc(F)c3)s2)c1 | > 1000 nM | – | – | –
57 | c1cc(CN2CCSCC2)sc1CN1CCSCC1 | 1 nM | 88% | – | Non-Toxic
